# Results reported in ChEMBL document CHEMBL3046507, “Synthesis and herbicidal activities of novel 3-N-substituted amino-6-methyl-4-(3-trifluoromethylphenyl)pyridazine derivatives” (2008).
# Experiments:
# [1] = system: Spirodela polyrhiza; experiment: Inhibition of chlorophyll in Spirodela polyrhiza fronds at 10 ug/mL using light intensity of 45 uE/m2/s measured after 7 days; type: functional; conditions: 168 h
# Outline: (§1)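 Giant duckweed assay. Compound in DMF dropped onto filter paper, solvent evaporated 15 min, paper placed in flask with 15 mL fresh medium and shaken >10 min. 10 fronds inoculated per flask and grown 7 days at 23-26 °C, 16 h light/8 h dark, ca. 45 µE m^-2 s^-1. DMF plus medium served as control. Chl extracted in 96% ethanol overnight at 4 °C; OD read at 665 and 649 nm; content expressed as percent of control.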
# [2] = system: Spirodela polyrhiza; experiment: Inhibition of chlorophyll in Spirodela polyrhiza fronds at 1 ug/mL using light intensity of 45 uE/m2/s measured after 7 days; type: functional; conditions: 168 h; outline: as §1
# [3] = system: Digitaria; experiment: Herbicidal activity against Digitaria adscendens assessed as inhibition of fresh plant weight at 750 g/ha using preemergence protocol measured after 24 days under green house conditions; conditions: in Digitaria adscendens, pre-emergence
# [4] = system: Digitaria; experiment: Herbicidal activity against Digitaria adscendens assessed as inhibition of fresh plant weight at 750 g/ha using postemergence protocol measured after 24 days under green house conditions; conditions: in Digitaria adscendens, post-emergence
# [5] = system: Amaranthus retroflexus; experiment: Herbicidal activity against Amaranthus retroflexus assessed as inhibition of fresh plant weight at 75 g/ha using postemergence protocol measured after 24 days under green house conditions; conditions: post-emergence
# [6] = system: Amaranthus retroflexus; experiment: Herbicidal activity against Amaranthus retroflexus assessed as inhibition of fresh plant weight at 750 g/ha using preemergence protocol measured after 24 days under green house conditions; conditions: pre-emergence
# [7] = system: Amaranthus retroflexus; experiment: Herbicidal activity against Amaranthus retroflexus assessed as inhibition of fresh plant weight at 150 g/ha using postemergence protocol measured after 24 days under green house conditions; conditions: post-emergence
# [8] = system: Amaranthus retroflexus; experiment: Herbicidal activity against Amaranthus retroflexus assessed as inhibition of fresh plant weight at 300 g/ha using postemergence protocol measured after 24 days under green house conditions; conditions: post-emergence
# [9] = system: Amaranthus retroflexus; experiment: Herbicidal activity against Amaranthus retroflexus assessed as inhibition of fresh plant weight at 750 g/ha using postemergence protocol measured after 24 days under green house conditions; conditions: post-emergence
# [10] = system: Amaranthus retroflexus; experiment: Herbicidal activity against Amaranthus retroflexus assessed as inhibition of fresh plant weight at 600 g/ha using postemergence protocol measured after 24 days under green house conditions; conditions: post-emergence
# [11] = system: Brassica rapa subsp. oleifera; experiment: Herbicidal activity against Brassica rapa subsp. oleifera assessed as inhibition of fresh plant weight at 750 g/ha using preemergence protocol measured after 24 days under green house conditions; conditions: pre-emergence
# [12] = system: Brassica rapa subsp. oleifera; experiment: Herbicidal activity against Brassica rapa subsp. oleifera assessed as inhibition of fresh plant weight at 75 g/ha using postemergence protocol measured after 24 days under green house conditions; conditions: post-emergence
# [13] = system: Brassica rapa subsp. oleifera; experiment: Herbicidal activity against Brassica rapa subsp. oleifera assessed as inhibition of fresh plant weight at 750 g/ha using postemergence protocol measured after 24 days under green house conditions; conditions: post-emergence
# [14] = system: Brassica rapa subsp. oleifera; experiment: Herbicidal activity against Brassica rapa subsp. oleifera assessed as inhibition of fresh plant weight at 150 g/ha using postemergence protocol measured after 24 days under green house conditions; conditions: post-emergence
# [15] = system: Brassica rapa subsp. oleifera; experiment: Herbicidal activity against Brassica rapa subsp. oleifera assessed as inhibition of fresh plant weight at 300 g/ha using postemergence protocol measured after 24 days under green house conditions; conditions: post-emergence
# [16] = system: Brassica rapa subsp. oleifera; experiment: Herbicidal activity against Brassica rapa subsp. oleifera assessed as inhibition of fresh plant weight at 600 g/ha using postemergence protocol measured after 24 days under green house conditions; conditions: post-emergence
# [17] = system: Echinochloa crus-galli; experiment: Herbicidal activity against Echinochloa crus-galli (barnyard grass) assessed as inhibition of fresh plant weight at 750 g/ha using preemergence protocol measured after 24 days under green house conditions; conditions: pre-emergence
# [18] = system: Echinochloa crus-galli; experiment: Herbicidal activity against Echinochloa crus-galli (barnyard grass) assessed as inhibition of fresh plant weight at 750 g/ha using postemergence protocol measured after 24 days under green house conditions; conditions: post-emergence
# [19] = system: Brassica rapa subsp. oleifera; experiment: Herbicidal activity against Brassica rapa subsp. oleifera assessed as inhibition of fresh plant weight at 600 g/ha using preemergence protocol measured […] under green house conditions; type: functional; conditions: pre-emergence
# Outline: (§2)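 Pre-emergence treatment. Aboveground fresh weight measured 24 days later; percent inhibition calculated against controls. Two replicates per treatment.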
# [20] = system: Digitaria; experiment: Herbicidal activity against Digitaria adscendens assessed as inhibition of fresh plant weight at 600 g/ha using postemergence protocol […] under green house conditions; type: functional; conditions: in Digitaria adscendens, post-emergence
# Outline: (§3)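 Weed seedlings at one-leaf-and-one-stem stage sprayed post-emergence with test solution at 750, 600, 300, 150 or 75 g/ha. Aboveground fresh weight determined 24 days after treatment; percent inhibition calculated relative to controls. Two replicates per treatment.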
# [21] = system: Digitaria; experiment: Herbicidal activity against Digitaria adscendens assessed as inhibition of fresh plant weight at 600 g/ha using preemergence protocol […] under green house conditions; type: functional; conditions: in Digitaria adscendens, pre-emergence; outline: as §2
# [22] = system: Echinochloa crus-galli; experiment: Herbicidal activity against Echinochloa crus-galli (barnyard grass) assessed as inhibition of fresh plant weight at 600 g/ha using preemergence protocol […] under green house conditions; type: functional; conditions: pre-emergence; outline: as §2
# [23] = system: Echinochloa crus-galli; experiment: Herbicidal activity against Echinochloa crus-galli (barnyard grass) assessed as inhibition of fresh plant weight at 600 g/ha using postemergence protocol measured […] under green house conditions; type: functional; conditions: post-emergence; outline: as §3
# [24] = system: Amaranthus retroflexus; experiment: Herbicidal activity against Amaranthus retroflexus assessed as inhibition of fresh plant weight at 600 g/ha using preemergence protocol measured […] under green house conditions; type: functional; conditions: pre-emergence; outline: as §2
structure (smiles),measurement,setting,value
Cc1cc(-c2cccc(C(F)(F)F)c2)c(Nc2ccccc2)nn1,inhibition at 10 µg/mL,[1],100%
same,inhibition at 1 µg/mL,[2],100%
same,inhibition at 750 g/ha,[3],43%
same,inhibition at 750 g/ha,[4],0%
same,inhibition at 75 g/ha,[5],18%
same,inhibition at 750 g/ha,[6],33%
same,inhibition at 150 g/ha,[7],41%
same,inhibition at 300 g/ha,[8],43%
same,inhibition at 750 g/ha,[9],60%
same,inhibition at 600 g/ha,[10],61%
same,inhibition at 750 g/ha,[11],48%
same,inhibition at 75 g/ha,[12],66%
same,inhibition at 750 g/ha,[13],99%
same,inhibition at 150 g/ha,[14],74%
same,inhibition at 300 g/ha,[15],84%
same,inhibition at 600 g/ha,[16],92%
same,inhibition at 750 g/ha,[17],43%
same,inhibition at 750 g/ha,[18],15%
CCOC(=O)n1nc(C)cc(-c2cccc(C(F)(F)F)c2)c1=O,inhibition at 600 g/ha,[19],87%
same,inhibition at 10 µg/mL,[1],100%
same,inhibition at 600 g/ha,[20],13%
same,inhibition at 600 g/ha,[21],100%
same,inhibition at 600 g/ha,[22],46%
same,inhibition at 600 g/ha,[23],0%
same,inhibition at 600 g/ha,[24],100%
same,inhibition at 600 g/ha,[10],61%
same,inhibition at 600 g/ha,[16],55%
CCCn1nc(C)cc(-c2cccc(C(F)(F)F)c2)c1=O,inhibition at 600 g/ha,[19],61%
same,inhibition at 10 µg/mL,[1],90%
same,inhibition at 600 g/ha,[20],19%
same,inhibition at 600 g/ha,[21],100%
same,inhibition at 600 g/ha,[22],82%
same,inhibition at 600 g/ha,[23],5%
same,inhibition at 600 g/ha,[24],51%
same,inhibition at 600 g/ha,[10],28%
same,inhibition at 600 g/ha,[16],6%
O=C(Nc1ccc(F)cc1F)c1cccnc1Oc1cccc(C(F)(F)F)c1 [DIFLUFENICAN],inhibition at 10 µg/mL,[1],94%
same,inhibition at 1 µg/mL,[2],90%
same,inhibition at 750 g/ha,[3],100%
same,inhibition at 750 g/ha,[4],83%
same,inhibition at 75 g/ha,[5],41%
same,inhibition at 750 g/ha,[6],90%
same,inhibition at 150 g/ha,[7],70%
same,inhibition at 300 g/ha,[8],74%
same,inhibition at 750 g/ha,[9],100%
same,inhibition at 600 g/ha,[10],100%
same,inhibition at 750 g/ha,[11],71%
same,inhibition at 75 g/ha,[12],44%
same,inhibition at 750 g/ha,[13],98%
same,inhibition at 150 g/ha,[14],88%
same,inhibition at 300 g/ha,[15],94%
same,inhibition at 600 g/ha,[16],98%
same,inhibition at 750 g/ha,[17],94%
same,inhibition at 750 g/ha,[18],67%
